In ChEMBL document CHEMBL4393661, “PRODRUGS FOR NITROREDUCTASE BASED CANCER THERAPY- 2: Novel amide/Ntr combinations targeting PC3 cancer cells” (Eur J Med Chem, 2019):

Assays:
[1] = Cytotoxicity against human Hep3B cells assessed as cell viability at 9 to 150 uM measured after 48 hrs by MTT assay relative to control; assay type: cell-based, Hep 3B2; details: read-out: Activity
How it was run: (§1)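 Hep3B and HUVEC cells were grown in high-glucose medium with 10% heat-inactivated FBS and 2 mM glutamine at 37 °C in 5% CO2. Cells were seeded at 5x10^4 per well and left 24 h to attach. They were then exposed for 48 h to 150, 75, 39, 19 and 9 µM, with 1% DMSO as vehicle control. Viability was read by MTT at 550 nm as (OD sample/OD control)×100.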

[2] = Cytotoxicity against human PC3 cells assessed as cell viability at 9 to 150 uM measured after 48 hrs by MTT assay relative to control; assay type: cell-based, PC-3; details: read-out: Activity
How it was run: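 They were treated for 48 h at 9, 18, 39, 78 and 150 µM, with 1% DMSO as vehicle control. Viability was read by MTT at 550 nm.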

[3] = target: T1, Putative nitroreductase (Staphylococcus saprophyticus subsp. saprophyticus (strain ATCC 15305 / DSM20229 / NCIMB 8711 / NCTC 7292 / S-41), UniProt Q4A0P1); experiment: Substrate activity at Staphylococcus saprophyticus nitroreductase expressed in Escherichia coli assessed as retention time […] at 100 uM by HPLC analysis (0 to 5 mins at 20 % ACN, 15 to 22 min at 80% ACN, 27-32 AT 20% ACN); assay type: ADME
T1 sequence (Q4A0P1 whole entry): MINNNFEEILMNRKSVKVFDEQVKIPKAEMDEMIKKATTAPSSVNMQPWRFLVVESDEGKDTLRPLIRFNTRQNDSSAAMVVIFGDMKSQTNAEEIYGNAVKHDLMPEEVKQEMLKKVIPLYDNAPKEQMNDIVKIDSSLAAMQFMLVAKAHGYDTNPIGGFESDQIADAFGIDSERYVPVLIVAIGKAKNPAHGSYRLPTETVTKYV

[4] = test system: PC-3; experiment: Cytotoxicity against human PC3 cells assessed as reduction in cell viability measured after 48 hrs in presence of Staphylococcus saprophyticus nitroreductase and NADH by SRB assay; assay type: cell-based; details: PC-3, 48 h
How it was run: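 Prodrug at 180, 18 or 1.8 nM was premixed with Ssap-NtrB (31 µg/mL final) and NADH (600 µM final; 900 µM for CB1954) in 25 mM Tris-HCl pH 7.5, then added for 48 h under aerobic conditions. Cells were fixed with 12.5% TCA, stained with SRB and read at 492 nm, in triplicate.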

[5] = Cytotoxicity against human HUVEC cells assessed as cell viability at 9 to 150 uM measured after 48 hrs by MTT assay relative to control; assay type: cell-based; details: read-out: Activity; how it was run: as §1
[6] = test system: PC-3; experiment: Cytotoxicity in human PC3 cells assessed as reduction in cell viability at 180 nM measured after 48 hrs by SRB assay; assay type: cell-based; details: pc-3, 48 h, 0.18 µM
How it was run: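 They were exposed for 48 h to prodrug alone at 180 nM final, without enzyme or NADH, with 25 mM Tris-HCl as vehicle control. Cells were fixed with 12.5% TCA for 1 h at 4 °C, stained with 0.4% SRB and read at 492 nm as % cell survival, in triplicate.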

[7] = target: T2, Staphylococcus saprophyticus nitroreductase (Staphylococcus saprophyticus subsp. saprophyticus (strain ATCC 15305 / DSM20229 / NCIMB 8711 / NCTC 7292 / S-41), UniProt Q4A0P1); experiment: Substrate activity at Staphylococcus saprophyticus nitroreductase expressed in Escherichia coli assessed as half life […] at 100 uM by HPLC analysis (0 to 5 mins at 20 % ACN, 15 to 22 min at 80% ACN, 27-32 AT 20% ACN); assay type: ADME
T2 sequence (Q4A0P1 whole entry): T1 sequence (Q4A0P1 whole entry)

[8] = Solubility of the compound in 15% DMSO; assay type: physicochemical
[9] = target: T1, Putative nitroreductase; experiment: Substrate activity at Staphylococcus saprophyticus nitroreductase expressed in Escherichia coli assessed as retention time in the presence of NADPH at 100 uM by HPLC analysis (0 to 5 mins at 20% ACN, 25 to 35 min at 80% ACN, 40 to 45 min at 20% ACN); assay type: ADME
[10] = target: T2, Staphylococcus saprophyticus nitroreductase; experiment: Substrate activity at Staphylococcus saprophyticus nitroreductase expressed in Escherichia coli assessed as half life […] at 100 uM by HPLC analysis (0 to 5 mins at 20% ACN, 25 to 35 min at 80% ACN, 40 to 45 min at 20% ACN); assay type: ADME
[11] = target: T1, Putative nitroreductase; experiment: Substrate activity at Staphylococcus saprophyticus nitroreductase expressed in Escherichia coli assessed as retention time […] at 111 uM by HPLC analysis (0 to 5 mins at 20 % ACN, 15 to 22 min at 80% ACN, 27-32 AT 20% ACN); assay type: ADME
[12] = target: T1, Putative nitroreductase; experiment: Substrate activity at Staphylococcus saprophyticus nitroreductase expressed in Escherichia coli assessed as retention time in the presence of NADPH at 111 uM by HPLC analysis (0 to 5 mins at 20% ACN, 25 to 35 min at 80% ACN, 40 to 45 min at 20% ACN); assay type: ADME
[13] = target: T2, Staphylococcus saprophyticus nitroreductase; experiment: Substrate activity at Staphylococcus saprophyticus nitroreductase expressed in Escherichia coli assessed as half life in the presence of NADPH at 111 uM by HPLC analysis (0 to 5 mins at 20% ACN, 25 to 35 min at 80% ACN, 40 to 45 min at 20% ACN); assay type: ADME
[14] = test system: Hep 3B2; experiment: Cytotoxicity against human Hep3B cells assessed as reduction in cell viability measured after 48 hrs by MTT assay; assay type: cell-based; how it was run: as §1
[15] = target: T3, Oxygen-insensitive NAD(P)H nitroreductase (Escherichia coli K-12, UniProt P38489); experiment: Substrate activity at Escherichia coli nitroreductase nfsB assessed as ratio of Kcat/Km up to 80 mM using NADH as cofactor relative to CB1954/NfsB; assay type: ADME
T3 sequence (P38489 whole entry): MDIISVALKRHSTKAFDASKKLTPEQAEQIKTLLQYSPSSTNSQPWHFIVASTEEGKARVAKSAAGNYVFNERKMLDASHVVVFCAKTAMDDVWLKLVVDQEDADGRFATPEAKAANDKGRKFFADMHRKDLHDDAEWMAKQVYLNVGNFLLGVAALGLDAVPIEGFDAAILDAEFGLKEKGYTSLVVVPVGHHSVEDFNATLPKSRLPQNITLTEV

Row | SMILES | viability at 48 h, up to 150 µM [1] [%] | viability at 48 h, up to 150 µM [2] [%] | Retention_time [3] [min] | IC50 [4] [µM] | viability at 48 h, up to 150 µM [5] [%] | Activity [6] | half-life [7] [h] | solubility [8] | Retention_time [9] [min] | half-life at 100 µM [10] [h] | Retention time [3] [min] | Retention time [9] [min] | Retention_time [11] [min] | Retention_time [12] [min] | half-life [13] [h] | IC50 [14] [µM] | fold change (FC) [15]
1 | CCN(C(C)=O)c1cc([N+](=O)[O-])ccc1Br | > 80 | > 80 | 15.18 | 12.6 | > 80 | Non-Toxic | < 0.1 |  |  |  |  |  |  |  |  |  | 
2 | O=C(NCCCCNC(=O)c1ccc([N+](=O)[O-])cc1)c1ccc([N+](=O)[O-])cc1 | > 80 | > 80 | 19.02 | 0.0368 | > 80 | Non-Toxic |  | Soluble |  |  |  |  |  |  |  |  | 
3 | O=C(NC1CCCCC1NC(=O)c1ccc([N+](=O)[O-])cc1)c1ccc([N+](=O)[O-])cc1 (stereo unspecified) | > 80 | > 80 | 20.91 | 0.0155 | > 80 | Non-Toxic | < 0.52 | Soluble | 20.85 | < 1.8 |  |  |  |  |  |  | 
4 | O=C(NC1CCCC(NC(=O)c2ccc([N+](=O)[O-])cc2)C1)c1ccc([N+](=O)[O-])cc1 (stereo unspecified) | > 80 | 51 to 80 |  | 0.0305 | > 80 | Non-Toxic | < 2 | Soluble |  | < 0.26 | 19.4 to 20.6 | 19.4 to 20.1 |  |  |  |  | 
5 | CCCCN(CCCC)c1c([N+](=O)[O-])cc(C(=O)Nc2ccc(Cl)cc2)cc1[N+](=O)[O-] | < 50 | < 50 |  |  | < 50 |  |  |  |  |  |  |  | 20.12 | 34.2 | < 2.4 | 11.6 | 
6 | CN(C)c1c([N+](=O)[O-])cc(C(=O)Nc2ccc(Cl)cc2)cc1[N+](=O)[O-] | < 50 | < 50 |  |  | 51 to 80 |  |  |  |  |  |  |  | 19.22 | 25.86 | < 3.15 | 120 | 
7 | CS(=O)(=O)OCCN(CCBr)c1c(C(=O)NCCO)cc([N+](=O)[O-])cc1[N+](=O)[O-] |  |  |  |  |  |  |  |  |  |  |  |  |  |  |  |  | 2.32
8 | CC(=O)Nc1cc([N+](=O)[O-])ccc1Br | > 80 | > 80 | 13.88 | 10.2 | > 80 | Non-Toxic | < 0.2 |  |  |  |  |  |  |  |  |  | 
